Experiments:
[1] = biological target: Receptor-type tyrosine-protein kinase FLT3 (Homo sapiens) (UniProt P36888); assay: Inhibition of human N-terminal GST-fused FLT3 cytoplasmic domain (564 to 993 (end)residues) expressed in baculovirus expression system at 20 uM measured after 1 hr in presence of peptide substrate and ATP by off-chip mobility shift assay relative to control
Procedure, shortened: (§1)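 Off-chip mobility shift assay. Product and substrate peptides were separated; activity was taken as P/(P+S). Complete reaction was set as 0% inhibition and enzyme-free background as 100%. Run in triplicate, mean ± SD.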

[2] = biological target: Epidermal growth factor receptor (Homo sapiens) (UniProt P00533); assay: Inhibition of human N-terminal GST-fused EGFR cytoplasmic domain (669 to 1210 (end)residues) expressed in baculovirus expression system at 20 uM measured after 1 hr in presence of peptide substrate and ATP by off-chip mobility shift assay relative to control; procedure, shortened: as §1
[3] = biological target: Ephrin type-A receptor 2 (Homo sapiens) (UniProt P29317); assay: Inhibition of EPHA2 (unknown origin) at 20 uM measured after 1 hr in presence of peptide substrate and ATP by off-chip mobility shift assay relative to control; procedure, shortened: as §1
[4] = biological target: Vascular endothelial growth factor receptor 2 (Homo sapiens) (UniProt P35968); assay: Inhibition of human N-terminal GST-fused KDR cytoplasmic domain (790 to 1356 (end)residues) expressed in baculovirus expression system at 20 uM measured after 1 hr in presence of peptide substrate and ATP by off-chip mobility shift assay relative to control; procedure, shortened: as §1
[5] = biological target: Tyrosine-protein kinase SYK (Homo sapiens) (UniProt P43405); assay: Inhibition of human full-length N-terminal GST-fused SYK (1 to 635 (end)residues) expressed in baculovirus expression system at 20 uM measured after 1 hr in presence of peptide substrate and ATP by off-chip mobility shift assay relative to control; procedure, shortened: as §1
[6] = Induction of apoptosis in human PC9-OR cells assessed as early apoptotic cells at 20 uM measured after 24 hrs by Annexin V-[…]propidium iodide staining based flow cytometry relative to control; type: functional
Procedure, shortened: (§2)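 Resistant cells were seeded at 500.000 per dish and treated the next day for 24 h at 20 μM. Cells were harvested, washed in PBS, and stained with annexin V-Alexa 488 and PI, then analysed by flow cytometry. Early apoptotic cells were scored as annexin+/PI−, late apoptotic/necrotic cells as annexin+/PI+.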

[7] = Induction of apoptosis in human HCC827 Gefitinib-resistant (GR) cells assessed as late apoptotic/necrotic cells at 20 uM measured after 24 hrs by Annexin V-[…]propidium iodide staining based flow cytometry relative to control; type: functional, HCC827 Gefitinib-resistant (GR) cell; procedure, shortened: as §2

Chain of Vascular endothelial growth factor receptor 2 (Homo sapiens) (P35968 whole entry, the tested form may be a part): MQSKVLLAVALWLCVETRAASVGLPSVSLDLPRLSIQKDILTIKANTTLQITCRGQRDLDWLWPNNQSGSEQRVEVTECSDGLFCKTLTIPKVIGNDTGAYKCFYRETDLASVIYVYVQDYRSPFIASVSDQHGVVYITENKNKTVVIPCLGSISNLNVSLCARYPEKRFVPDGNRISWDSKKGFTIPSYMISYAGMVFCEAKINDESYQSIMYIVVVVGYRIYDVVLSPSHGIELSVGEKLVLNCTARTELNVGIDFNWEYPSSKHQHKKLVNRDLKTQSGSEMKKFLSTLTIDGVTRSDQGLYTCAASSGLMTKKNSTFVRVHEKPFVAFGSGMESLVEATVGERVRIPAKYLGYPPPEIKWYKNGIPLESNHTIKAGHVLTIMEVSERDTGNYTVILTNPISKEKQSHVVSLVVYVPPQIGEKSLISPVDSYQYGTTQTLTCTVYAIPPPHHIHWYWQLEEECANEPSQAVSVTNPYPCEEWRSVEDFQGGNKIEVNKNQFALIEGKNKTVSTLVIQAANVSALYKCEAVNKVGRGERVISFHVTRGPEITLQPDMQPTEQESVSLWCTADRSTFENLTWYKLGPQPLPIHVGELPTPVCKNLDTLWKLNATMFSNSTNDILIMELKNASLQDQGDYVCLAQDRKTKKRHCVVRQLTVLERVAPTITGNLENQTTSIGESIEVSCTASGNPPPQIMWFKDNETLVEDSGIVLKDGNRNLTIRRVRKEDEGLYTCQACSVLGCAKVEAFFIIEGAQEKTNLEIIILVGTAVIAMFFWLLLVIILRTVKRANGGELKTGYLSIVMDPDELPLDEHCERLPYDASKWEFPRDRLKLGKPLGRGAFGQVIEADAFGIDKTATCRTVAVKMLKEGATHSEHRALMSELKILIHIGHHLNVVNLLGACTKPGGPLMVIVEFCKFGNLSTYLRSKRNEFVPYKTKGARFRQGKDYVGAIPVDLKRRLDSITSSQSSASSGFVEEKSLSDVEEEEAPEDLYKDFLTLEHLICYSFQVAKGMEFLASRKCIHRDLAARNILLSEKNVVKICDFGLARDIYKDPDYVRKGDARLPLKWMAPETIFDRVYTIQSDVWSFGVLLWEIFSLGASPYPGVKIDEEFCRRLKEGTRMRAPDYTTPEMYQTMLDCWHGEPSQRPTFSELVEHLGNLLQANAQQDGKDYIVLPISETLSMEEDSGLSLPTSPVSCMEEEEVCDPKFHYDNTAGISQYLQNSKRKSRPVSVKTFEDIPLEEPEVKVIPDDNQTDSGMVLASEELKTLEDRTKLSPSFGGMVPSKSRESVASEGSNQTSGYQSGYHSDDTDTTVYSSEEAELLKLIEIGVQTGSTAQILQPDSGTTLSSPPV
Chain of Ephrin type-A receptor 2 (Homo sapiens) (P29317 whole entry, the tested form may be a part): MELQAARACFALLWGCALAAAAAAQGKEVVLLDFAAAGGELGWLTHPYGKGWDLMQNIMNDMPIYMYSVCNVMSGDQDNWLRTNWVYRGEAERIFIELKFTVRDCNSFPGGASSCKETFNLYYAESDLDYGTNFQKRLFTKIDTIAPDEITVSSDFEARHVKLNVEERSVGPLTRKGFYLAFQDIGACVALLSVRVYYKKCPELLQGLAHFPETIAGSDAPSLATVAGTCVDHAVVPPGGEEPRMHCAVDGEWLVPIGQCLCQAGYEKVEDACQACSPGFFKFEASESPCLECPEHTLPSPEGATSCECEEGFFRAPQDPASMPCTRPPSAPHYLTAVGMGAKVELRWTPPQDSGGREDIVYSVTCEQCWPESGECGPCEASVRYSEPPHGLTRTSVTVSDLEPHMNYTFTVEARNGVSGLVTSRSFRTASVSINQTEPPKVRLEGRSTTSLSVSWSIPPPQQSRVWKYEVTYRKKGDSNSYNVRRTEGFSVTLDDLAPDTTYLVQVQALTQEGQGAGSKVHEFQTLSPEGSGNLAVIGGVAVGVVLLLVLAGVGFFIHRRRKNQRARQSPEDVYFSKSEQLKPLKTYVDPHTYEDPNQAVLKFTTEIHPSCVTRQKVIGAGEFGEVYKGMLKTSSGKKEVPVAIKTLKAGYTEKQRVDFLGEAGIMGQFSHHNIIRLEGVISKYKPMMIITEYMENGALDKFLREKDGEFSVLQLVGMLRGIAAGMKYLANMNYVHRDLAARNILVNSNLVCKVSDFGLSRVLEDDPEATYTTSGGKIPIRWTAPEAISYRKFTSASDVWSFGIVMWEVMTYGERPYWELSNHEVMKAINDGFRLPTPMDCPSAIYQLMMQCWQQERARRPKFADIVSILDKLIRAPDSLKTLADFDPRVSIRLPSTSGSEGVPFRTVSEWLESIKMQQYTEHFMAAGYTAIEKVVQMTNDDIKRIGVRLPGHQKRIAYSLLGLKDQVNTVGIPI
Chain of Epidermal growth factor receptor (Homo sapiens) (P00533 whole entry, the tested form may be a part): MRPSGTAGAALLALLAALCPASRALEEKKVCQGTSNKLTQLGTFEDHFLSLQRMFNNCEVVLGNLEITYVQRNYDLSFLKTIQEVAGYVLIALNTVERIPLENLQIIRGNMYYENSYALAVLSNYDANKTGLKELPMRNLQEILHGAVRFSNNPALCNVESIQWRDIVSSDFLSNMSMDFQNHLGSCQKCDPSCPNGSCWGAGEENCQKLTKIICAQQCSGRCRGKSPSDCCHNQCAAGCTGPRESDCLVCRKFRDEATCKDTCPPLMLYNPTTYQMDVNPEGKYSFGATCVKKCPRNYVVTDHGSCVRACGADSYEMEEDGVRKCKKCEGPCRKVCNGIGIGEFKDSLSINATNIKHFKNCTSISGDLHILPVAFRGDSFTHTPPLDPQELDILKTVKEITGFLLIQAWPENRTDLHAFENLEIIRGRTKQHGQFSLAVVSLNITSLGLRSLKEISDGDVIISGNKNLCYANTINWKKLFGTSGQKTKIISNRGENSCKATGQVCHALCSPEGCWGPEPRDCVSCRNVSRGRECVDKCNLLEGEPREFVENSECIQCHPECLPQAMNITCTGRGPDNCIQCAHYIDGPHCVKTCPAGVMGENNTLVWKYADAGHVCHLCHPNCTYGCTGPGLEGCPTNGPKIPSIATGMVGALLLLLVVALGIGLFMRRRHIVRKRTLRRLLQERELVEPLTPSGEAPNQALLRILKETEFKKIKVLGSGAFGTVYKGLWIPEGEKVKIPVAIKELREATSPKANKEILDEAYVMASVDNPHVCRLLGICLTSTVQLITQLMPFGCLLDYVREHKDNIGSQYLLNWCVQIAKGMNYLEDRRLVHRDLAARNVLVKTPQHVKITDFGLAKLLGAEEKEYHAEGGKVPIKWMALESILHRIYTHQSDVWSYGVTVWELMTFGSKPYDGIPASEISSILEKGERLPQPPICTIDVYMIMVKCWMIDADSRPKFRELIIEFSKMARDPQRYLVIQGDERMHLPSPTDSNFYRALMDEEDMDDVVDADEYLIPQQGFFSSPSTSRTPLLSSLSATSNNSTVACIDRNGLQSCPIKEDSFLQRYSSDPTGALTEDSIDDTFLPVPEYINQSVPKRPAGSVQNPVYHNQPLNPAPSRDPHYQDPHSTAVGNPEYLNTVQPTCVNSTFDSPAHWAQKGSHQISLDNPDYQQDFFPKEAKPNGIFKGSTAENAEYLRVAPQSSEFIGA
Chain of Receptor-type tyrosine-protein kinase FLT3 (Homo sapiens) (P36888 whole entry, the tested form may be a part): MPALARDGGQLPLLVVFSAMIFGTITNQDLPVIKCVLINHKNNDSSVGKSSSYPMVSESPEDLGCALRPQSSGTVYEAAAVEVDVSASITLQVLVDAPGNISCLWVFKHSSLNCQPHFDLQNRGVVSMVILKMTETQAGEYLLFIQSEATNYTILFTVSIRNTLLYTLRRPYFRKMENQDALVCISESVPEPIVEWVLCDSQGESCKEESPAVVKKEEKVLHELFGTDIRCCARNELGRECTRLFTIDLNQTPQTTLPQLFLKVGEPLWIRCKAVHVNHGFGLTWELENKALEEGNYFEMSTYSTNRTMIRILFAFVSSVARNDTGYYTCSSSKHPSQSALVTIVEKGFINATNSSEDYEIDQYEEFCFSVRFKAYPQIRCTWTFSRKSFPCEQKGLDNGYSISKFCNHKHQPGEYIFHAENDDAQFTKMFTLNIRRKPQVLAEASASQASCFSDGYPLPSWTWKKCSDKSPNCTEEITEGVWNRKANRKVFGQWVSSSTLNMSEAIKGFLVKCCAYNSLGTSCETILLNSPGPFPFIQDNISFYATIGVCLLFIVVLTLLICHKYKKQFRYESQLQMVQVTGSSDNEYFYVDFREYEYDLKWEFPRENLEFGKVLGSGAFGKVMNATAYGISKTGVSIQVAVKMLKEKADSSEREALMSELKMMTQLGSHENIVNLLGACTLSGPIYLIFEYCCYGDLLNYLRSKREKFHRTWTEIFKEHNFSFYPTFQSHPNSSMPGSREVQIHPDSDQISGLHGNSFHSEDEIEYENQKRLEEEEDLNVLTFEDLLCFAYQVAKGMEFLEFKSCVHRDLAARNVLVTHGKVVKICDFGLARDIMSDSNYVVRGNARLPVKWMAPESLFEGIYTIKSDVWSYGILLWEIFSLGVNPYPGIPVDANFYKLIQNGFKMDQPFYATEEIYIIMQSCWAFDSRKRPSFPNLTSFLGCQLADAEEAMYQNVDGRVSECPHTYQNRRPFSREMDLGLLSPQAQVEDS

SMILES | inhibition [1] | inhibition [2] | inhibition [3] | inhibition [4] | inhibition [5] | Activity [6] | Activity [7]
Cc1ccc(NC(=O)CN2C(=O)/C(=N\NC(=O)c3cc(Br)ccc3O)c3ccc(Cl)cc32)cc1 | 71.9% | 72.9% | 62.5% | 66.6% | 49.4% | – | –
O=C(CN1C(=O)/C(=N\NC(=O)c2cc(Br)ccc2O)c2c(Br)cccc21)Nc1ccc([N+](=O)[O-])cc1 | 55.8% | 69.3% | 71.5% | 61.2% | 89.7% | – | –
Cc1ccc(NC(=O)CN2C(=O)/C(=N\NC(=O)c3cc(Br)ccc3O)c3ccccc32)cc1 | 89.7% | 85.2% | 95% | 81.4% | 91.9% | 75.5% | 96.2%
Cc1ccc(NC(=O)CN2C(=O)/C(=N\NC(=O)c3cc(Br)ccc3O)c3ccc(Br)cc32)cc1 | 72.6% | 70.9% | 69.2% | 63.5% | 54.1% | 57.5% | 90.8%
